Data reported in ChEMBL document CHEMBL4689842, “EUbOPEN Chemogenomics Library wave 1” (2021).

System: HEK-293T
Assay: Multiplex assay against HEK293T;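 for Population Tubulin-Different-Phenotype (%): share of the cells with healthy nuclei that show this phenotype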
Type: toxicity, cell-based
Conditions: human
Summary of the method: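 Per cents of healthy-nucleus cells form the tubulin, mitochondrial-mass and membrane-permeability phenotype values. Live cells were stained at seeding with Hoechst33342, BioTracker Green Microtubule Cytoskeleton Dye, MitoTracker Red and Annexin V Alexa Fluor 680. After compound addition they were imaged on a CQ1 microscope at 37°C and 5% CO2, and CellPathfinder machine-learning gating split them into Hoechst high-intensity objects or normal cells, normal cells into healthy, pyknosed or fragmented nuclei, and pyknosed cells into mitotic or apoptotic.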

[1] = 12 h, 1 µM, compound concentration 1 uM, replicate 1
[2] = 12 h, 1 µM, compound concentration 1 uM, replicate 2
[3] = 12 h, 10 µM, compound concentration 10 uM, replicate 1
[4] = 12 h, 10 µM, compound concentration 10 uM, replicate 2
[5] = 24 h, 1 µM, compound concentration 1 uM, replicate 1
[6] = 24 h, 1 µM, compound concentration 1 uM, replicate 2
[7] = 24 h, 10 µM, compound concentration 10 uM, replicate 1
[8] = 24 h, 10 µM, compound concentration 10 uM, replicate 2
[9] = 48 h, 1 µM, compound concentration 1 uM, replicate 1
[10] = 48 h, 1 µM, compound concentration 1 uM, replicate 2
[11] = 48 h, 10 µM, compound concentration 10 uM, replicate 1
[12] = 48 h, 10 µM, compound concentration 10 uM, replicate 2

Compound: Cc1nc(Nc2n[nH]c3c2CN(C(=O)N[C@H](CN(C)C)c2ccccc2)C3(C)C)c2sccc2n1 [PF-03758309]
- Population Apoptotic (%) [1]: 22%
- Population Fragmented Nuclei (%) [1]: 12%
- Population Healthy Nuclei (%) [1]: 65%
- Population Hoechst High Intensity Objects (%) [1]: 12%
- Population Membrane Permeable-Phenotype (%) [1]: 2%
- Population Mitochondria Different-Phenotype (%) [1]: 5%
- Population Mitotic Cells (%) [1]: 77%
- Population Normal (%) [1]: 87%
- Population Pyknosed Nuclei (%) [1]: 22%
- Population Tubulin-Different-Phenotype (%) [1]: 3%
- Total Cell Count [1]: 616
- Population Apoptotic (%) [2]: 8%
- Population Fragmented Nuclei (%) [2]: 5%
- Population Healthy Nuclei (%) [2]: 87%
- Population Hoechst High Intensity Objects (%) [2]: 3%
- Population Membrane Permeable-Phenotype (%) [2]: 0%
- Population Mitochondria Different-Phenotype (%) [2]: 14%
- Population Mitotic Cells (%) [2]: 91%
- Population Normal (%) [2]: 96%
- Population Pyknosed Nuclei (%) [2]: 6%
- Population Tubulin-Different-Phenotype (%) [2]: 6%
- Total Cell Count [2]: 1340
- Population Apoptotic (%) [3]: 27%
- Population Fragmented Nuclei (%) [3]: 16%
- Population Healthy Nuclei (%) [3]: 49%
- Population Hoechst High Intensity Objects (%) [3]: 17%
- Population Membrane Permeable-Phenotype (%) [3]: 12%
- Population Mitochondria Different-Phenotype (%) [3]: 21%
- Population Mitotic Cells (%) [3]: 72%
- Population Normal (%) [3]: 82%
- Population Pyknosed Nuclei (%) [3]: 33%
- Population Tubulin-Different-Phenotype (%) [3]: 45%
- Total Cell Count [3]: 604
- Population Apoptotic (%) [4]: 24%
- Population Fragmented Nuclei (%) [4]: 3%
- Population Healthy Nuclei (%) [4]: 79%
- Population Hoechst High Intensity Objects (%) [4]: 6%
- Population Membrane Permeable-Phenotype (%) [4]: 10%
- Population Mitochondria Different-Phenotype (%) [4]: 46%
- Population Mitotic Cells (%) [4]: 75%
- Population Normal (%) [4]: 93%
- Population Pyknosed Nuclei (%) [4]: 16%
- Population Tubulin-Different-Phenotype (%) [4]: 87%
- Total Cell Count [4]: 1040
- Population Apoptotic (%) [5]: 23%
- Population Fragmented Nuclei (%) [5]: 9%
- Population Healthy Nuclei (%) [5]: 76%
- Population Hoechst High Intensity Objects (%) [5]: 9%
- Population Membrane Permeable-Phenotype (%) [5]: 3%
- Population Mitochondria Different-Phenotype (%) [5]: 4%
- Population Mitotic Cells (%) [5]: 76%
- Population Normal (%) [5]: 90%
- Population Pyknosed Nuclei (%) [5]: 13%
- Population Tubulin-Different-Phenotype (%) [5]: 6%
- Total Cell Count [5]: 623
- Population Apoptotic (%) [6]: 4%
- Population Fragmented Nuclei (%) [6]: 8%
- Population Healthy Nuclei (%) [6]: 84%
- Population Hoechst High Intensity Objects (%) [6]: 3%
- Population Membrane Permeable-Phenotype (%) [6]: 4%
- Population Mitochondria Different-Phenotype (%) [6]: 11%
- Population Mitotic Cells (%) [6]: 95%
- Population Normal (%) [6]: 96%
- Population Pyknosed Nuclei (%) [6]: 6%
- Population Tubulin-Different-Phenotype (%) [6]: 21%
- Total Cell Count [6]: 1640
- Population Apoptotic (%) [7]: 27%
- Population Fragmented Nuclei (%) [7]: 15%
- Population Healthy Nuclei (%) [7]: 52%
- Population Hoechst High Intensity Objects (%) [7]: 14%
- Population Mitochondria Different-Phenotype (%) [7]: 24%
- Population Mitotic Cells (%) [7]: 72%
- Population Normal (%) [7]: 85%
- Population Pyknosed Nuclei (%) [7]: 31%
- Population Tubulin-Different-Phenotype (%) [7]: 47%
- Total Cell Count [7]: 627
- Population Apoptotic (%) [8]: 14%
- Population Fragmented Nuclei (%) [8]: 4%
- Population Healthy Nuclei (%) [8]: 81%
- Population Hoechst High Intensity Objects (%) [8]: 7%
- Population Membrane Permeable-Phenotype (%) [8]: 8%
- Population Mitochondria Different-Phenotype (%) [8]: 47%
- Population Mitotic Cells (%) [8]: 85%
- Population Normal (%) [8]: 92%
- Population Pyknosed Nuclei (%) [8]: 14%
- Population Tubulin-Different-Phenotype (%) [8]: 89%
- Total Cell Count [8]: 1130

Compound: CN1CCN(CCOc2cc(OC3CCOCC3)c3c(Nc4c(Cl)ccc5c4OCO5)ncnc3c2)CC1 [SARACATINIB]
- Population Apoptotic (%) [1]: 51%
- Population Fragmented Nuclei (%) [1]: 11%
- Population Healthy Nuclei (%) [1]: 29%
- Population Hoechst High Intensity Objects (%) [1]: 15%
- Population Membrane Permeable-Phenotype (%) [1]: 2%
- Population Mitochondria Different-Phenotype (%) [1]: 89%
- Population Mitotic Cells (%) [1]: 48%
- Population Normal (%) [1]: 84%
- Population Pyknosed Nuclei (%) [1]: 58%
- Population Tubulin-Different-Phenotype (%) [1]: 82%
- Total Cell Count [1]: 345
- Population Apoptotic (%) [2]: 22%
- Population Fragmented Nuclei (%) [2]: 4%
- Population Healthy Nuclei (%) [2]: 31%
- Population Hoechst High Intensity Objects (%) [2]: 8%
- Population Membrane Permeable-Phenotype (%) [2]: 3%
- Population Mitochondria Different-Phenotype (%) [2]: 71%
- Population Mitotic Cells (%) [2]: 77%
- Population Normal (%) [2]: 91%
- Population Pyknosed Nuclei (%) [2]: 63%
- Population Tubulin-Different-Phenotype (%) [2]: 58%
- Population Apoptotic (%) [3]: 72%
- Population Fragmented Nuclei (%) [3]: 15%
- Population Healthy Nuclei (%) [3]: 21%
- Population Hoechst High Intensity Objects (%) [3]: 17%
- Population Membrane Permeable-Phenotype (%) [3]: 15%
- Population Mitochondria Different-Phenotype (%) [3]: 94%
- Population Mitotic Cells (%) [3]: 27%
- Population Normal (%) [3]: 82%
- Population Pyknosed Nuclei (%) [3]: 63%
- Population Tubulin-Different-Phenotype (%) [3]: 89%
- Total Cell Count [3]: 223
- Population Apoptotic (%) [4]: 82%
- Population Fragmented Nuclei (%) [4]: 6%
- Population Healthy Nuclei (%) [4]: 22%
- Population Hoechst High Intensity Objects (%) [4]: 7%
- Population Membrane Permeable-Phenotype (%) [4]: 2%
- Population Mitochondria Different-Phenotype (%) [4]: 100%
- Population Mitotic Cells (%) [4]: 17%
- Population Normal (%) [4]: 92%
- Population Pyknosed Nuclei (%) [4]: 71%
- Population Tubulin-Different-Phenotype (%) [4]: 100%
- Total Cell Count [4]: 190
- Population Apoptotic (%) [5]: 54%
- Population Fragmented Nuclei (%) [5]: 11%
- Population Healthy Nuclei (%) [5]: 36%
- Population Hoechst High Intensity Objects (%) [5]: 13%
- Population Membrane Permeable-Phenotype (%) [5]: 3%
- Population Mitochondria Different-Phenotype (%) [5]: 87%
- Population Mitotic Cells (%) [5]: 45%
- Population Normal (%) [5]: 86%
- Population Pyknosed Nuclei (%) [5]: 52%
- Population Tubulin-Different-Phenotype (%) [5]: 65%
- Total Cell Count [5]: 382
- Population Apoptotic (%) [6]: 28%
- Population Fragmented Nuclei (%) [6]: 4%
- Population Healthy Nuclei (%) [6]: 39%
- Population Hoechst High Intensity Objects (%) [6]: 5%
- Population Membrane Permeable-Phenotype (%) [6]: 1%
- Population Mitochondria Different-Phenotype (%) [6]: 58%
- Population Mitotic Cells (%) [6]: 71%
- Population Normal (%) [6]: 94%
- Population Pyknosed Nuclei (%) [6]: 55%
- Population Tubulin-Different-Phenotype (%) [6]: 66%
- Total Cell Count [6]: 217
- Population Apoptotic (%) [7]: 80%
- Population Fragmented Nuclei (%) [7]: 12%
- Population Healthy Nuclei (%) [7]: 15%
- Population Hoechst High Intensity Objects (%) [7]: 23%
- Population Membrane Permeable-Phenotype (%) [7]: 0%
- Population Mitochondria Different-Phenotype (%) [7]: 100%
- Population Mitotic Cells (%) [7]: 19%
- Population Normal (%) [7]: 76%
- Population Pyknosed Nuclei (%) [7]: 71%
- Population Tubulin-Different-Phenotype (%) [7]: 90%
- Total Cell Count [7]: 248
- Population Apoptotic (%) [8]: 88%
- Population Fragmented Nuclei (%) [8]: 5%
- Population Healthy Nuclei (%) [8]: 25%
- Population Hoechst High Intensity Objects (%) [8]: 5%
- Population Membrane Permeable-Phenotype (%) [8]: 6%
- Population Mitochondria Different-Phenotype (%) [8]: 95%
- Population Mitotic Cells (%) [8]: 11%
- Population Normal (%) [8]: 94%
- Population Pyknosed Nuclei (%) [8]: 69%
- Population Tubulin-Different-Phenotype (%) [8]: 85%
- Total Cell Count [8]: 208
- Population Apoptotic (%) [9]: 51%
- Population Fragmented Nuclei (%) [9]: 16%
- Population Healthy Nuclei (%) [9]: 47%
- Population Hoechst High Intensity Objects (%) [9]: 18%
- Population Membrane Permeable-Phenotype (%) [9]: 2%
- Population Mitochondria Different-Phenotype (%) [9]: 50%
- Population Mitotic Cells (%) [9]: 48%
- Population Normal (%) [9]: 81%
- Population Pyknosed Nuclei (%) [9]: 36%
- Population Tubulin-Different-Phenotype (%) [9]: 49%
- Total Cell Count [9]: 448
- Population Apoptotic (%) [10]: 26%
- Population Fragmented Nuclei (%) [10]: 4%
- Population Healthy Nuclei (%) [10]: 70%
- Population Hoechst High Intensity Objects (%) [10]: 5%
- Population Membrane Permeable-Phenotype (%) [10]: 1%
- Population Mitochondria Different-Phenotype (%) [10]: 32%
- Population Mitotic Cells (%) [10]: 73%
- Population Normal (%) [10]: 94%
- Population Pyknosed Nuclei (%) [10]: 25%
- Population Tubulin-Different-Phenotype (%) [10]: 55%
- Total Cell Count [10]: 315
- Population Apoptotic (%) [11]: 73%
- Population Fragmented Nuclei (%) [11]: 23%
- Population Healthy Nuclei (%) [11]: 30%
- Population Hoechst High Intensity Objects (%) [11]: 26%
- Population Membrane Permeable-Phenotype (%) [11]: 3%
- Population Mitochondria Different-Phenotype (%) [11]: 96%
- Population Mitotic Cells (%) [11]: 26%
- Population Normal (%) [11]: 73%
- Population Pyknosed Nuclei (%) [11]: 45%
- Population Tubulin-Different-Phenotype (%) [11]: 78%
- Total Cell Count [11]: 230
- Population Apoptotic (%) [12]: 84%
- Population Fragmented Nuclei (%) [12]: 6%
- Population Healthy Nuclei (%) [12]: 41%
- Population Hoechst High Intensity Objects (%) [12]: 11%
- Population Membrane Permeable-Phenotype (%) [12]: 0%
- Population Mitochondria Different-Phenotype (%) [12]: 98%
- Population Mitotic Cells (%) [12]: 15%
- Population Normal (%) [12]: 88%
- Population Pyknosed Nuclei (%) [12]: 52%
- Population Tubulin-Different-Phenotype (%) [12]: 71%
- Total Cell Count [12]: 204
